The target in test [1] is T1, Integrase (Human immunodeficiency virus 1, UniProt Q7ZJM1). Nature of the test: Inhibition of 3'-processing activity of HIV1 integrase. The method in brief:
(§1)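 Then 20 nM 5′-32P-labeled 21-mer oligonucleotide added for 1 h. Quenched with formamide loading dye. % inhibition from 19-mer (3′-processing) or strand transfer product fractions versus DNA-alone and DNA+IN controls. IC50 from log concentration versus % inhibition plot.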

Test [2] deals with T1, Integrase. The test is described as follows: Inhibition of strand transfer activity of HIV1 integrase. In short, it runs like this:
as §1

T1 sequence (Q7ZJM1 whole entry): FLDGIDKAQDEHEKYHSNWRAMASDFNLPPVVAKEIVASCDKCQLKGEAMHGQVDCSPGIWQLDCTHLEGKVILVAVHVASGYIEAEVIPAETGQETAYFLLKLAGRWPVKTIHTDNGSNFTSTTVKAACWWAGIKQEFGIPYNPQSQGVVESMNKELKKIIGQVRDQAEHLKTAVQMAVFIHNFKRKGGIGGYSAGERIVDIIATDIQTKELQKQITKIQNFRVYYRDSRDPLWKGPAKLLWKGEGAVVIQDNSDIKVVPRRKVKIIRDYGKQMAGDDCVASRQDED

As a reminder, the IC50 is the concentration needed to halve the response being measured. Higher therefore signals a need for much substance. Take `Cc1ccc(C(=O)C2C(=O)C(=O)N(CCN(C)C)C2c2ccccc2F)cc1` (configuration not stated) [1-(2-(dimethylamino)ethyl)-5-(2-fluorophenyl)-3-hydroxy-4-(4-methylbenzoyl)-1H-pyrrol-2(5H)-one]: the IC50 against Integrase [1] and on Integrase [2] was over 1000 µM each time.
In the case of `CN(C)CCCN1C(=O)C(=O)C(C(=O)c2cccs2)C1c1cccs1` (configuration not stated) [1-(3-(dimethylamino)propyl)-3-hydroxy-5-(thiophen-2-yl)-4-(thiophene-2-carbonyl)-1H-pyrrol-2(5H)-one], the IC50 at Integrase [1] and at Integrase [2] was over 100 µM throughout.
Take `O=C1C(=O)N(CCCN2CCOCC2)C(c2ccccc2F)C1C(=O)c1ccc(F)cc1` (configuration not stated) [4-(4-fluorobenzoyl)-5-(2-fluorophenyl)-3-hydroxy-1-(3-morpholinopropyl)-1H-pyrrol-2(5H)-one]: the IC50 against Integrase [1] and on Integrase [2] was over 1000 µM each time.
For `COc1ccc(C2C(C(=O)c3ccccc3)C(=O)C(=O)N2CCCO)cc1OC` (configuration not stated) [4-benzoyl-5-(3,4-dimethoxyphenyl)-3-hydroxy-1-(3-hydroxypropyl)-1H-pyrrol-2(5H)-one], the IC50 against Integrase [1] and against Integrase [2] was over 100 µM each time.
Take `COc1ccc(C2C(C(=O)c3ccc(F)cc3)C(=O)C(=O)N2CCN(C)C)cc1OC` (configuration not stated) [5-(3,4-dimethoxyphenyl)-1-(2-(dimethylamino)ethyl)-4-(4-fluorobenzoyl)-3-hydroxy-1H-pyrrol-2(5H)-one]: the IC50 at Integrase [1] and against Integrase [2] was over 1000 µM throughout.
For `NCCCCCCNC(=O)c1c(O)c2ccccc2oc1=O` [N-(6-aminohexyl)-4-hydroxy-2-oxo-2H-chromene-3-carboxamide], the IC50 against Integrase [1] and at Integrase [2] was over 100 µM in each case.

(Values after BindingDB's records for doi:10.1021/jm0510629 (University of Houston, 2006).)
